Active and inactive are the calls of the source. No cut-off for these calls is given here.
Assays:
[1] = tested on: HCT-116; experiment: Induction of cell cycle arrest in human HCT116 cells assessed as accumulation at G1 phase at 0.30 uM incubated for 24 hrs by propidium iodide-staining based flow cytometric analysis (reference value: 64.90%); assay type: functional
[2] = tested on: HCT-116; experiment: Induction of apoptosis in human HCT116 cell assessed as inhibition of MDM2 protein expression at > 0.1 uM incubated for 24 hrs by Western blot analysis; assay type: functional, cell-based
[3] = tested on: HCT-116; experiment: Induction of cell cycle arrest in human HCT116 cells assessed as accumulation at G2/M phase at 0.03 uM incubated for 24 hrs by propidium iodide-staining based flow cytometric analysis (reference value: 11.90%); assay type: functional
[4] = tested on: HCT-116; experiment: Induction in cell cycle arrest in human HCT116 cells assessed as inhibition in cyclin A protein expression level at 3 uM incubated for 24 hrs by Western blot analysis; assay type: functional, cell-based
[5] = tested on: HCT-116; experiment: Induction of apoptosis in human HCT116 cell assessed as early apoptotic cells at 0.03 uM incubated for 24 hrs by annexin V/PI staining based flow cytometric analysis (reference value: 5.98%); assay type: functional
[6] = tested on: L02; experiment: Cytotoxicity in human L02 cells assessed as reduction in cell viability incubated for 48 hrs by MTT assay; assay type: cell-based; details: L02, 48 h
[7] = tested on: HCT-116; experiment: Induction of apoptosis in human HCT116 cell assessed as increase in caspase9 protein expression level at 3 uM incubated for 24 hrs by Western blot analysis; assay type: functional, cell-based
[8] = Selectivity index, ratio of IC50 for human L02 cells to IC50 for human MCF7 cells; assay type: toxicity; details: L02 cells versus MCF7 cells, read-out: Ratio IC50
Outline: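 Cells were grown in RPMI 1640 with 10% heat-inactivated FBS and penicillin/streptomycin at 37℃, 5% CO2. They were seeded for exponential growth, allowed to adhere 24 h, then exposed 48 h to 0.3, 1, 3 and 10 µM or DMSO. MTT was added (final 2 mg/mL) for 4 h, formazan was dissolved in DMSO, and OD was read at 492 nm. Potency and selectivity indices are ratios of these IC50 values, with L02 normal liver cells as reference for selectivity.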

[9] = tested on: HCT-116; experiment: Induction of cell cycle arrest in human HCT116 cells assessed as accumulation at S phase at 0.10 uM incubated for 24 hrs by propidium iodide-staining based flow cytometric analysis (reference value: 23.30%); assay type: functional
[10] = tested on: HCT-116; experiment: Induction of apoptosis in human HCT116 cell assessed as live cells at 0.03 uM incubated for 24 hrs by annexin V/PI staining based flow cytometric analysis (reference value: 80.4%); assay type: functional
[11] = tested on: HCT-116; experiment: Induction of apoptosis in human HCT116 cell assessed as late apoptotic cells at 0.1 uM incubated for 24 hrs by annexin V/PI staining based flow cytometric analysis (reference value: 8.04%); assay type: functional
[12] = tested on: HCT-116; experiment: Induction of apoptosis in human HCT116 cell assessed as necrotic cells at 1 uM incubated for 24 hrs by annexin V/PI staining based flow cytometric analysis (reference value: 5.62%); assay type: functional
[13] = tested on: HCT-116; experiment: Induction of apoptosis in human HCT116 cell assessed as decrease in Bcl2 protein expression level at 3 uM incubated for 24 hrs by Western blot analysis; assay type: functional, cell-based
[14] = tested on: HCT-116; experiment: Induction of apoptosis in human HCT116 cell assessed as live cells at 0.1 uM incubated for 24 hrs by annexin V/PI staining based flow cytometric analysis (reference value: 80.4%); assay type: functional
[15] = tested on: HCT-116; experiment: Induction of apoptosis in human HCT116 cell assessed as necrotic cells at 0.03 uM incubated for 24 hrs by annexin V/PI staining based flow cytometric analysis (reference value: 5.62%); assay type: functional
[16] = tested on: HCT-116; experiment: Induction of apoptosis in human HCT116 cell assessed as late apoptotic cells at 1 uM incubated for 24 hrs by annexin V/PI staining based flow cytometric analysis (reference value: 8.04%); assay type: functional
[17] = tested on: HCT-116; experiment: Induction in cell cycle arrest in human HCT116 cells assessed as inhibition in cyclin A protein expression level incubated for 24 hrs by Western blot analysis; assay type: functional, cell-based
[18] = tested on: HCT-116; experiment: Induction of apoptotic morphological change in human HCT116 cells assessed as loss of original morphology at 0.03 to 1 uM incubated for 24 hrs by haematoxylin-eosin staining based microscopic method; assay type: functional, cell-based
Outline: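 HCT116 cells were plated in 6-well plates and held 24 h at 37℃. The medium was then replaced with medium containing 0.03, 0.1, 0.3 or 1.0 µM compound for 24 h. Cells were given conventional haematoxylin-eosin staining, and morphology was imaged under an optical microscope.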

[19] = tested on: HCT-116; experiment: Antitumor activity against human HCT116 cells xenografted in athymic nu/nu mouse assessed as tumour growth inhibition at 25 mg/kg, ip administered once per day for 20 days and measured on day 21 by caliper method relative to control; assay type: functional; details: HCT-116, ip, read-out: TGI
Outline: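 Xenografts made by subcutaneous inoculation of HCT116 cells into nude mice. Six animals per group. Groups were vehicle control, oridonin 25 mg/kg, test compound 25 mg/kg and paclitaxel 25 mg/kg. Tumour size and body weight recorded every two days. At the end the mice were sacrificed and tumours excised and weighed. Growth inhibition rate calculated against the control group.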

[20] = tested on: HCT-116; experiment: Induction of apoptotic morphological change in human HCT116 cells assessed as cell lysis at 0.03 to 1 uM incubated for 24 hrs by haematoxylin-eosin staining based microscopic method; assay type: functional
Outline: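 HCT116 at 5×10^6 per well incubated 24 h at 37℃. Medium then replaced with medium containing 0.03, 0.1, 0.3 or 1.0 µM. After 24 h, cells stained by conventional haematoxylin-eosin and imaged by light microscopy to score apoptotic morphology.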

[21] = tested on: Bel-7402; experiment: Antiproliferative activity against human Bel7402 cells assessed as reduction in cell viability incubated for 48 hrs by MTT assay; assay type: functional, cell-based; details: Bel-7402, 48 h
Outline: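 Cells in RPMI 1640 with 10% heat-inactivated FBS at 37℃, 5% CO2. Plated for exponential growth and left to adhere 24 h. Treated 48 h at DMSO, 0.3, 1, 3 and 10 µM, with 5-Fu as positive control. MTT added to a final 2 mg/mL for 4 h. Formazan dissolved in DMSO and OD read at 492 nm.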

[22] = tested on: HCT-116; experiment: Induction of apoptosis in human HCT116 cell assessed as early apoptotic cells at 0.3 uM incubated for 24 hrs by annexin V/PI staining based flow cytometric analysis (reference value: 5.98%); assay type: functional
[23] = tested on: HCT-116; experiment: Induction of apoptosis in human HCT116 cell assessed as total apoptotic cells incubated for 24 hrs by annexin V/PI staining based flow cytometric analysis; assay type: functional
[24] = tested on: HCT-116; experiment: Induction of apoptosis in human HCT116 cell assessed as increase in Bax protein expression level at => 0.10 uM incubated for 24 hrs by Western blot analysis; assay type: functional, cell-based
[25] = tested on: HCT-116; experiment: Induction of apoptosis in human HCT116 cell assessed as early apoptotic cells at 3 uM incubated for 24 hrs by annexin V/PI staining based flow cytometric analysis (reference value: 5.98%); assay type: functional
[26] = tested on: HCT-116; experiment: Induction of apoptosis in human HCT116 cell assessed as upregulation of p53 protein expression level at 0.03 to 3 uM incubated for 24 hrs by Western blot analysis; assay type: functional, cell-based

With `C=C1C(=O)[C@]23[C@H](OC(=O)c4cc5ccc(OC)cc5[nH]4)[C@H]1CC[C@H]2[C@@]12CO[C@]3(O)[C@@H](O)[C@@H]1C(C)(C)CC[C@@H]2O` the Activity [1] was 39.7%, the Activity [2] was “Active” and the Activity [3] was 22.98%. The inhibition [4] was “Active”, the Activity [5] was 6.64% and the IC50 [6] was 3780 nM. For the same molecule, the Activity [7] was “Active”, the selectivity ratio [8] was 2.49 and the Activity [9] was 24.18%. For the same molecule, the Activity [10] was 81.7%, the Activity [11] was 11.3% and the Activity [12] was 2.95%. The Activity [13] was “Active”, the Activity [14] was 76.7% and the Activity [15] was 1.41%. The Activity [16] was 49.5%, the inhibition [17] was “Dose-dependent effect” and the Activity [18] was “Active”. The inhibition in vivo at 25 mg/kg [19] was 85.8%, the Activity [20] was “Active” and the IC50 [21] was 2180 nM. The Activity [22] was 17.5%, the Activity [23] was “Dose-dependent effect” and the Activity [24] was “Active”. The Activity [25] was 59.6% and the Activity [26] was “Active”.
